Experimental data published in ChEMBL document CHEMBL3853270, “Influence of Birch Bark Triterpenes on Keratinocytes and Fibroblasts from Diabetic and Nondiabetic Donors” (2016).
The source made the active and inactive calls. The calls are words filed in the database; no cut-off is given here.

What was measured:
Fibroblast [1] = assay: Effect on adhesion molecules related gene expression in non-diabetic adult human primary fibroblasts assessed as VCAM1 mRNA levels at 9.81 uM after 6 hrs by qPCR analysis; assay type: functional
How it was run: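 Dermal fibroblasts from nondiabetic adult and diabetic adult donors, exposed for 6 h at 1.96 or 9.81 μM. ICAM-1 and VCAM-1 mRNA measured by standard qRT-PCR, n = 3. Fold change versus 0.1% DMSO control, SD, one-way ANOVA with Bonferroni post-test.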

Keratinocyte [2] = assay: Effect on antioxidant related gene expression in non-diabetic young human primary keratinocytes assessed as SOD2 mRNA levels at 9.81 uM after 6 hrs by qPCR analysis; assay type: functional
Keratinocyte [3] = assay: Effect on chemokines related gene expression in non-diabetic adult human primary keratinocytes assessed as IL8 mRNA levels at 9.81 uM after 6 hrs by qPCR analysis; assay type: functional
Keratinocyte [4] = assay: Effect on pro-inflammatory related gene expression in diabetic adult human primary keratinocytes assessed as PTGS2 mRNA levels at 1.96 uM after 6 hrs by qPCR analysis; assay type: functional
[5] = Effect on wound healing activity in diabetic adult human primary keratinocytes assessed as upregulation of soluble E-selectin protein levels at 1.96 uM after 24 hrs by bead-based suspension array analysis; assay type: functional; conditions: Keratinocyte
Fibroblast [6] = assay: Effect on antioxidant related gene expression in diabetic adult human primary fibroblasts assessed as NFE2L2 mRNA levels at 1.96 uM after 6 hrs by qPCR analysis; assay type: functional
Keratinocyte [7] = assay: Effect on chemokines related gene expression in non-diabetic adult human primary keratinocytes assessed as CXCL10 mRNA levels at 9.81 uM after 6 hrs by qPCR analysis; assay type: functional
Keratinocyte [8] = assay: Effect on cellular connection related gene expression in non-diabetic adult human primary keratinocytes assessed as CLDN4 mRNA levels at 9.81 uM after 6 hrs by qPCR analysis; assay type: functional
Keratinocyte [9] = assay: Effect on transcription factor related gene expression in diabetic adult human primary keratinocytes assessed as JUN mRNA levels at 1.96 uM after 6 hrs by qPCR analysis; assay type: functional
Keratinocyte [10] = assay: Effect on growth factor related gene expression in non-diabetic adult human primary keratinocytes assessed as GDF15 mRNA levels at 9.81 uM after 6 hrs by qPCR analysis; assay type: functional
How it was run: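 Primary human keratinocytes (nondiabetic young or adult, diabetic adult donors) were exposed to compound for 6 h, with 0.1% DMSO as solvent control. Total RNA came from 400 000 cells per sample and was assayed on a Fluidigm Biomark high-throughput qPCR chip. Results are fold change vs solvent control, from 2−4 independent experiments on two donors per group, with SD. Groups were compared by one-way ANOVA with Bonferroni post-test.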

Fibroblast [11] = assay: Effect on pro-inflammatory related gene expression in non-diabetic young human primary fibroblasts assessed as IL6 mRNA levels at 1.96 uM after 6 hrs by qPCR analysis; assay type: functional
Fibroblast [12] = assay: Effect on chemokines related gene expression in non-diabetic young human primary fibroblasts assessed as IL8 mRNA levels at 9.81 uM after 6 hrs by qPCR analysis; assay type: functional
How it was run: (§1)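 Primary human dermal fibroblasts (young or adult nondiabetic, adult diabetic donor) were treated for 6 h against a 0.1% DMSO solvent control. RNA from 320 000 cells per sample was measured by Fluidigm Biomark high-throughput qPCR. Values are fold change relative to solvent control, from four independent experiments, with SD. One-way ANOVA with Bonferroni post-test was applied.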

Keratinocyte [13] = assay: Effect on chemokines related gene expression in non-diabetic adult human primary keratinocytes assessed as CXCL10 mRNA levels at 1.96 uM after 6 hrs by qPCR analysis; assay type: functional
Fibroblast [14] = assay: Effect on chemokines related gene expression in non-diabetic young human primary fibroblasts assessed as WDR26 mRNA levels at 1.96 uM after 6 hrs by qPCR analysis; assay type: functional; how it was run: as §1
Keratinocyte [15] = assay: Effect on cellular connection related gene expression in non-diabetic young human primary keratinocytes assessed as GJB2 mRNA levels at 1.96 uM after 6 hrs by qPCR analysis; assay type: functional
Keratinocyte [16] = assay: Effect on cellular connection related gene expression in diabetic adult human primary keratinocytes assessed as GJB2 mRNA levels at 1.96 uM after 6 hrs by qPCR analysis; assay type: functional
Keratinocyte [17] = assay: Effect on ECM related gene expression in non-diabetic young human primary keratinocytes assessed as FBN1 mRNA levels at 1.96 uM after 6 hrs by qPCR analysis; assay type: functional
How it was run: (§2)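 Primary keratinocytes from nondiabetic young and adult and diabetic adult donors; 400 000 cells per sample, 6 h exposure at 1.96 or 9.81 μM. RNA extracted and read on a high-throughput qPCR chip. Results are fold change versus 0.1% DMSO solvent control from 5−7 independent experiments over two donors per group, SD, one-way ANOVA with Bonferroni post-test.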

Fibroblast [18] = assay: Effect on growth factors related gene expression in non-diabetic young human primary fibroblasts assessed as FGF2 mRNA levels at 9.81 uM after 6 hrs by qPCR analysis; assay type: functional; how it was run: as §1
Fibroblast [19] = assay: Effect on chemokines related gene expression in non-diabetic young human primary fibroblasts assessed as CCL2 mRNA levels at 9.81 uM after 6 hrs by qPCR analysis; assay type: functional; how it was run: as §1
[20] = molecular target: Ras-related C3 botulinum toxin substrate 1 (Homo sapiens) (UniProt P63000); assay: Activation of Rac1 in human diabetic primary keratinocytes at 10 nM after 20 mins by immunoblot method
How it was run: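 Primary keratinocytes from a diabetic adult donor (NHK-d), exposed 20 min. Lysed in glycerol/Tris pH 7.4/NaCl/NP-40/MgCl2/PMSF buffer and cleared at 4 °C. Supernatant incubated 1 h at 4 °C with glutathione-sepharose beads carrying GST-PAK to pull down active GTP-bound Rac1. Blotted on a 13% gel, probed with anti-Rac1 (1:2.000) and detected by ECL; total Rac1 also measured. CNF1 (2 nM) positive control, n = 3.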

Keratinocyte [21] = assay: Effect on pro-inflammatory related gene expression in non-diabetic adult human primary keratinocytes assessed as TNF mRNA levels at 1.96 uM after 6 hrs by qPCR analysis; assay type: functional
Keratinocyte [22] = assay: Effect on cellular connection related gene expression in non-diabetic adult human primary keratinocytes assessed as CLDN4 mRNA levels at 1.96 uM after 6 hrs by qPCR analysis; assay type: functional
Fibroblast [23] = assay: Effect on pro-inflammatory related gene expression in non-diabetic adult human primary fibroblasts assessed as PTGS2 mRNA levels at 9.81 uM after 6 hrs by qPCR analysis; assay type: functional
Keratinocyte [24] = assay: Effect on antioxidant related gene expression in diabetic adult human primary keratinocytes assessed as SOD2 mRNA levels at 1.96 uM after 6 hrs by qPCR analysis; assay type: functional
Fibroblast [25] = assay: Effect on growth factors related gene expression in diabetic adult human primary fibroblasts assessed as FGF2 mRNA levels at 9.81 uM after 6 hrs by qPCR analysis; assay type: functional; how it was run: as §1
Keratinocyte [26] = assay: Effect on ECM related gene expression in diabetic adult human primary keratinocytes assessed as FBN1 mRNA levels at 9.81 uM after 6 hrs by qPCR analysis; assay type: functional; how it was run: as §2
Keratinocyte [27] = assay: Effect on transcription factor related gene expression in diabetic adult human primary keratinocytes assessed as JUN mRNA levels at 9.81 uM after 6 hrs by qPCR analysis; assay type: functional
Keratinocyte [28] = assay: Effect on chemokines related gene expression in non-diabetic adult human primary keratinocytes assessed as IL8 mRNA levels at 1.96 uM after 6 hrs by qPCR analysis; assay type: functional

C=C(C)[C@@H]1CC[C@]2(CO)CC[C@]3(C)[C@H](CC[C@@H]4[C@@]5(C)CC[C@H](O)C(C)(C)[C@@H]5CC[C@]43C)[C@@H]12 [BETULIN]
fold change (FC) (Fibroblast [1]): 53.7 | fold change (FC) (Keratinocyte [2]): 1.4 | fold change (FC) (Keratinocyte [3]): 69.9 | fold change (FC) (Keratinocyte [4]): 1.3 | Activity [5]: Active | fold change (FC) (Fibroblast [6]): 1.8 | fold change (FC) (Keratinocyte [7]): 4.3 | fold change (FC) (Keratinocyte [8]): 1.5 | fold change (FC) (Keratinocyte [9]): 1.2 | fold change (FC) (Keratinocyte [10]): 1 | fold change (FC) (Fibroblast [11]): 45 | fold change (FC) (Fibroblast [12]): 32 | fold change (FC) (Keratinocyte [13]): 2.9 | fold change (FC) (Fibroblast [14]): 1.1 | fold change (FC) (Keratinocyte [15]): 0.8 | fold change (FC) (Keratinocyte [16]): 0.9 | fold change (FC) (Keratinocyte [17]): 1.8 | fold change (FC) (Fibroblast [18]): 1.8 | fold change (FC) (Fibroblast [19]): 4.3 | Activity [20]: Active | fold change (FC) (Keratinocyte [21]): 3.8 | fold change (FC) (Keratinocyte [22]): 1 | fold change (FC) (Fibroblast [23]): 179 | fold change (FC) (Keratinocyte [24]): 1.1 | fold change (FC) (Fibroblast [25]): 1.6 | fold change (FC) (Keratinocyte [26]): 2.5 | fold change (FC) (Keratinocyte [27]): 1.7 | fold change (FC) (Keratinocyte [28]): 24.2
